Measurements as given in ChEMBL document CHEMBL1124622, “Synthesis and antiviral activity of 3'-C-cyano-3'-deoxynucleosides” (J Med Chem, 1989).
≈ marks a conversion by molar mass, not a printed value.

How the values were obtained:
[1] = tested on: Moloney murine sarcoma virus; assay: In vitro effective dose against Moloney murine sarcoma virus induced transformation of C3H embryo fibroblast cells.; type: functional; conditions: read-out: ED50 (the source's name)
Summary of the method: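 C3H mouse embryo cells are seeded at 20 000 cells/mL per well and grown 24 h. They are infected with 80 foci-forming units of Moloney MSV for 90 min, then given fresh medium with varying compound concentrations. Transformation is examined microscopically after 6-7 days. ED50 is the dose giving a 50% reduction in transformation.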

[2] = In vitro minimum cytotoxic concentration in C3H embryo fibroblast cells.; type: functional; conditions: Mus musculus
Summary of the method: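 Minimal cytotoxic concentration in C3H mouse embryo cells, run in the same 48-well setup as the MSV transformation assay: the concentration producing microscopically visible alteration of cell morphology.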

[3] = Minimum cytotoxic concentration in HeLa cell cultures; type: cell-based; conditions: human, HeLa cells
[4] = tested on: HeLa; assay: Minimum inhibitory concentration against Vesicular stomatitis virus in HeLa cell cultures; type: functional; conditions: Homo sapiens
Summary of the method: (§1)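 Confluent HeLa, Vero or primary rabbit kidney cell cultures in microtiter trays are inoculated with 100 CCID50 of virus. After 1 h adsorption, residual virus is removed and cells are incubated with varying compound concentrations. Cytopathogenicity is recorded once it is complete in untreated virus-infected controls. MIC is the concentration inhibiting virus-induced cytopathogenicity.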

[5] = tested on: HeLa; assay: Minimum inhibitory concentration against polio virus 1 in HeLa cell cultures; type: functional; conditions: Homo sapiens; summary of the method: as §1
[6] = species on record: Homo sapiens; assay: Cytotoxic dose against uninfected human MT-4 cell; type: functional; conditions: MT4, read-out: CD50 (the source's name)
Summary of the method: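 Cytotoxicity counterpart of the HIV assay: uninfected human MT-4 lymphocytes exposed to the compounds. CD50 is the dose that reduces viability of these uninfected cells by 50%.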

[7] = tested on: Human immunodeficiency virus 1; assay: Effective dose against HIV-1 induced cytopathogenicity in human MT-4 cell.; type: functional; conditions: Human immunodeficiency virus 1, MT4; read-out: ED50 (the source's name)
Summary of the method: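 HIV (HTLV-III_B) is taken from the culture supernatant of a persistently infected HUT-78 line. Human MT-4 lymphocytes are infected and the assay scores inhibition of virus-induced cytopathogenicity. ED50 is the dose giving 50% protection of MT-4 cells against the viral cytopathic effect.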

[8] = Minimum cytotoxic concentration in primary rabbit kidney cell cultures; type: cell-based, Oryctolagus cuniculus; conditions: primary rabbit kidney cells
[9] = tested on: Coxsackievirus B4; assay: Minimum inhibitory concentration against Coxsackie virus B4 in Vero cell cultures; type: functional; conditions: Enterovirus B; summary of the method: as §1
[10] = tested on: Semliki Forest virus; assay: Minimum inhibitory concentration against forest virus in Vero cell cultures; type: functional; summary of the method: as §1
[11] = tested on: Sindbis virus; assay: Minimum inhibitory concentration against Sindbis virus in Vero cell cultures; type: functional; summary of the method: as §1
[12] = tested on: Human respirovirus 3; assay: Minimum inhibitory concentration against parainfluenza 3 virus in Vero cell cultures; type: functional; summary of the method: as §1
[13] = tested on: Mammalian orthoreovirus 1; assay: Minimum inhibitory concentration against reovirus in Vero cell cultures; type: functional; summary of the method: as §1
[14] = tested on: Vaccinia virus; assay: Minimum inhibitory concentration against Vaccinia virus in primary rabbit kidney cell cultures; type: functional; conditions: Orthopoxvirus vaccinia; summary of the method: as §1
[15] = tested on: Vesicular stomatitis virus; assay: Minimum inhibitory concentration against Vesicular stomatitis virus in primary rabbit kidney cell cultures; type: functional; summary of the method: as §1
[16] = tested on: HeLa; assay: Minimum inhibitory concentration against Coxsackie virus B4 in HeLa cell cultures; type: functional; conditions: Homo sapiens; summary of the method: as §1
[17] = Minimum cytotoxic concentration in Vero cell cultures; type: cell-based; conditions: chlorocebus sabaeus, Vero cells

Row | Structure (SMILES) | EC50 [1] [µg/mL] | MCC [2] [µg/mL] | MCC [3] [µg/mL] | MIC [4] [µg/mL] | MIC [5] [µg/mL] | CC50 [6] [µM] | EC50 [7] [µM] | MCC [8] [µg/mL] | MIC [9] [µg/mL] | MIC [10] [µg/mL] | MIC [11] [µg/mL] | MIC [12] [µg/mL] | MIC [13] [µg/mL] | MIC [14] [µg/mL] | MIC [15] [µg/mL] | MIC [16] [µg/mL] | MCC [17] [µg/mL]
1 | Cc1cn(C2C=C(C#N)C(CO)O2)c(=O)[nH]c1=O (stereo not given) | 191 (≈ 766 µM) | > 250 | 400 | 150 (≈ 602 µM) | > 200 | 24 | > 50 | 200 | > 100 | > 40 | > 100 | > 40 | > 40 | > 100 | > 100 | > 200 | > 100
2 | N#C[C@@H]1[C@@H](O)[C@H](n2ccc(=O)[nH]c2=O)O[C@@H]1CO | 260 (≈ 1030 µM) | 400 | > 400 | > 200 | > 200 | > 400 | > 400 | > 200 | > 200 | > 200 | > 200 | > 200 | > 200 | 4 (≈ 15.8 µM) | > 200 | > 200 | 400
3 | CC(C)(C)[Si](C)(C)OC[C@H]1O[C@@H](n2cnc3c(N)ncnc32)[C@H](O[Si](C)(C)C(C)(C)C)[C@@H]1C#N | > 1.6 | 8 | 400 | 150 (≈ 297 µM) | > 200 | 5.1 | 2.1 | 10 | > 4 | > 4 | > 4 | > 4 | > 4 | > 4 | > 4 | > 200 | 10
4 | N#C[C@@H]1[C@@H](O)[C@H](n2cnc3c(N)ncnc32)O[C@@H]1CO | 6.6 (≈ 23.9 µM) | > 40 | 400 | 150 (≈ 543 µM) | > 200 | 2.9 | > 1.6 | 200 | 100 (≈ 362 µM) | 20 (≈ 72.4 µM) | 10 (≈ 36.2 µM) | 70 (≈ 253 µM) | > 100 | 4 (≈ 14.5 µM) | > 200 | > 200 | 200
5 | N#CC1C(CO)OC(n2ccc(N)nc2=O)C1O (stereo not given) | 43 (≈ 170 µM) | > 200 | 100 | 70 (≈ 278 µM) | > 40 | 22.7 | > 10 | > 100 | > 100 | > 100 | > 100 | > 100 | > 100 | 40 (≈ 159 µM) | > 100 | > 40 | 200
6 | CC(=O)Nc1ccn(C2OC(CO[Si](C)(C)C(C)(C)C)C(C#N)C2O[Si](C)(C)C(C)(C)C)c(=O)n1 (stereo not given) | 2.2 (≈ 4.21 µM) | > 3.2 | > 4 | > 1 | > 4 | 4.8 | > 3.2 | > 4 | > 4 | > 4 | > 4 | > 4 | > 4 | > 1 | > 1 | 2 (≈ 3.83 µM) | > 4
7 | CC(C)(C)[Si](C)(C)OC[C@H]1O[C@@H](n2ccc(=O)[nH]c2=O)[C@H](O[Si](C)(C)C(C)(C)C)[C@H]1C#N | 2.2 (≈ 4.57 µM) | > 3.2 | 4 | > 1 | > 4 | 1.6 | > 6.04 | > 4 | > 1 | > 1 | > 1 | > 1 | > 1 | > 1 | > 1 | > 4 | 4
8 | Cc1cn(C2CC(C#N)C(CO[Si](C)(C)C(C)(C)C)O2)c(=O)[nH]c1=O (stereo not given) | > 16 | 80 | 100 | > 40 | > 40 | 31 | > 16 | > 100 | > 100 | > 100 | > 100 | > 100 | 20 (≈ 54.7 µM) | > 40 | > 40 | > 40 | > 100
9 | N#C[C@H]1[C@@H](O)[C@H](n2ccc(=O)[nH]c2=O)O[C@@H]1CO | > 200 | > 200 | > 200 | > 200 | > 200 | 147 | > 80 | > 200 | > 100 | > 100 | > 100 | > 100 | > 100 | > 200 | > 200 | > 200 | > 200
10 | Cc1cn(C2OC(CO)C(C#N)C2O)c(=O)[nH]c1=O (stereo not given) | > 250 | > 250 | > 400 | > 200 | > 200 | 232 | > 250 | 400 | > 100 | 300 (≈ 1120 µM) | 150 (≈ 561 µM) | > 100 | > 200 | 150 (≈ 561 µM) | > 200 | > 200 | > 200
11 | Cc1cn([C@H]2C[C@@H](C#N)[C@@H](CO)O2)c(=O)[nH]c1=O | > 250 | > 250 | > 400 | > 400 | > 400 | > 250 | > 250 | > 400 | > 400 | > 400 | > 400 | > 200 | > 200 | > 400 | > 400 | > 400 | > 400
12 | Nc1nccc2c1ncn2[C@@H]1C[C@H](CO)[C@@H](O)[C@H]1O [3-DEAZAARISTEROMYCIN A] |  |  | > 400 | 1 (≈ 3.78 µM) | > 400 |  |  | > 400 | 100 (≈ 378 µM) | > 400 | 300 (≈ 1140 µM) | 4 (≈ 15.1 µM) | 7 (≈ 26.5 µM) | 2 (≈ 7.57 µM) | 0.7 (≈ 2.65 µM) | > 400 | 400
